Data published in PMC6528641 (ChemistryOpen, 2019).

Columns and labels:
BuChE = BuChE (Bos taurus, UniProt P32749); experiment: BuChE inhibitory assay; type: biochemical, bovine
AChE = AChE (Electrophorus electricus, UniProt O42275); experiment: AChE inhibitory assay; type: biochemical, Electroporus electricus
[1] = system: human neuroblastoma SH‐SY5Y cells; experiment: Neurotoxicity assay, cell viability by Neutral Red method; type: cell-based; conditions: SH‐SY5Y cells
Method in brief: (§1)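 SH-SY5Y cells (passages 18–23) in DMEM with 5% FBS were seeded at 2×10^4 cells/well and grown 24 h at 37 °C, 5% CO2. Test compound came from a 1×10−2 M DMSO stock, freshly diluted in medium, and was applied for 24 h. Controls were medium alone and 120 mM K+ (death). Cells were PBS-washed, given neutral red for 3 h at 37 °C, extracted 20 min with acidified ethanol, and read at A540.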

[2] = as above; type: cell-based, human; conditions: human, SH-SY5Y neuroblastoma cells
Method in brief: as §1

Chain of AChE (O42275 24-633): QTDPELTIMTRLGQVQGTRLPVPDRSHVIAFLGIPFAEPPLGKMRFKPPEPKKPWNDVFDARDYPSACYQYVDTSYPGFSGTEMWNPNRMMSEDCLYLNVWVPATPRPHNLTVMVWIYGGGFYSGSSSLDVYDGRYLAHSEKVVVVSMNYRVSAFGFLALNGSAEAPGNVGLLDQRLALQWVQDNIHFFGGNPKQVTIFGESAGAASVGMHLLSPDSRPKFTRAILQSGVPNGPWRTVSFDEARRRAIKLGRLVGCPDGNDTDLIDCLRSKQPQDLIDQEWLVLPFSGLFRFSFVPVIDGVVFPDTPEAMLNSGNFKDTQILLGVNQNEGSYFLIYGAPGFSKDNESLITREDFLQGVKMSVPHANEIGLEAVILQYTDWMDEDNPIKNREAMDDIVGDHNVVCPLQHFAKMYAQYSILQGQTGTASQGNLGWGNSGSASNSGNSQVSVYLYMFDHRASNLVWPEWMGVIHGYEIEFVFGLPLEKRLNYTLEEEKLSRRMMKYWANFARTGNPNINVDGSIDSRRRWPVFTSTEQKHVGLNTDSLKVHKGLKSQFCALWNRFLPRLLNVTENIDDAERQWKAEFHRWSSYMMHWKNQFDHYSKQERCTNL
Chain of BuChE (P32749 29-602): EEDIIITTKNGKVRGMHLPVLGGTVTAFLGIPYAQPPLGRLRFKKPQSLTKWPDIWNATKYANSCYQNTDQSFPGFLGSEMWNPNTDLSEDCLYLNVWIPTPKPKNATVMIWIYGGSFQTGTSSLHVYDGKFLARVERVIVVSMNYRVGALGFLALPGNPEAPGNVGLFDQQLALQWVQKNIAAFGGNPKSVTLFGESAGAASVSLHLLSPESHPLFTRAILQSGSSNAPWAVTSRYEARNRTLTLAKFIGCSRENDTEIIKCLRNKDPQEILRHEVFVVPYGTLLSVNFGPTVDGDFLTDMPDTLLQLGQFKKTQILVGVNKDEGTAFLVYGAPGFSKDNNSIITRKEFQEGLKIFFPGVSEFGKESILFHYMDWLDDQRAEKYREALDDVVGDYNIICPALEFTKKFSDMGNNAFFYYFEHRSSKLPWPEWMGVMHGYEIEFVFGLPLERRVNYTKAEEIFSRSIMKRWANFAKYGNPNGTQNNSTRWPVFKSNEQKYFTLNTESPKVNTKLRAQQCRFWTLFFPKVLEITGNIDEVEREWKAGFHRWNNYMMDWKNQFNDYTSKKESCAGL

Row | Compound | IC50 (BuChE) [µM] | IC50 (AChE) [µM] | Cytotoxicity (in words) [1] | IC50 at 24 h [2] [µM] | viability at 24 h, 10 µM [2] [%] | viability at 24 h, 1 mM [2] [%]
1 | O=CNC1CC(c2ccncc2)Nc2c1ccc1cccnc21 (stereo not drawn) [4 d, N‐(2‐(pyridin‐4‐yl)1,2,3,4‐tetrahydro‐1,10‐phenanthroline‐4‐yl) formamide] | 138.63 ± 0.01 | 63.63 ± 0.01 | non‐cytoxicity | 5500 | 132 ± 25.6 | 102 ± 18.9
2 | Nc1cccc2cccnc12 [8‐amino‐quinoline, reference compound] | 195.08 ± 0.02 | 171.56 ± 0.01 | – | – | – | –
3 | COc1ccc(C2CC(NC=O)c3ccc4cccnc4c3N2)cc1 (stereo not drawn) [4 e, N‐(2‐(4‐methoxyphenyl)‐1,2,3,4‐tetrahydro‐1,10‐phenanthroline‐4‐yl) formamide] | – | 362.11 ± 0.03 | – | 3700 | 119 ± 6.4 | 78.5 ± 12.5
4 | O=CNC1CC(c2ccccc2)Nc2c1ccc1cccnc21 (stereo not drawn) [4 a, N‐(2‐phenyl‐1,2,3,4‐tetrahydro‐1,10‐phenanthroline‐4‐yl) formamide] | – | > 500 | – | – | – | –
5 | O=CNC1CC(c2cccnc2)Nc2c1ccc1cccnc21 (stereo not drawn) [4 c, N‐(2‐(pyridin‐3‐yl)‐1,2,3,4‐tetrahydro‐1,10‐phenanthroline‐4‐yl) formamide] | – | 140.2 ± 0.02 | – | – | – | –
6 | O=CNC1CC(c2ccc([N+](=O)[O-])cc2)Nc2c1ccc1cccnc21 (stereo not drawn) [4 g, N‐(2‐(4‐nitrophenyl)‐1,2,3,4‐tetrahydro‐1,10‐phenanthroline‐4‐yl) formamide] | – | 96.52 ± 0.01 | non‐cytoxicity | 300 | 116 ± 5 | 21.9 ± 3.9
7 | O=CNC1CC(c2ccccn2)Nc2c1ccc1cccnc21 (stereo not drawn) [4 b, N‐(2‐(pyridin‐2‐yl)‐1,2,3,4‐tetrahydro‐1,10‐phenanthroline‐4‐yl) formamide] | 152.99 ± 0.01 | 143.66 ± 0.02 | – | – | – | –
